Measurements reported in ChEMBL document CHEMBL2034912, “Synthesis of 4-methylcoumarin derivatives containing 4,5-dihydropyrazole moiety to scavenge radicals and to protect DNA” (Eur J Med Chem, 2012).
Active and inactive are the calls of the source.

What was measured:
Type in all cases: functional
[1] = Antioxidant activity against AAPH-induced DNA oxidation assessed as decrease in thiobarbituric acid reactive substances at 80 to 200 uM measured every 120 mins by spectrophotometry
Method in brief: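 DNA (final 2.0 mg/mL) and AAPH (final 4.0 mM) in phosphate buffer with 10.0 mM EDTA; test compounds added in DMSO across various concentrations; 2.0 mL aliquots incubated at 37 °C. Three tubes withdrawn every 120 min, cooled, treated with TBA and 3.0% trichloroacetic acid, then boiled 15 min; TBARS absorbance read. Inhibition period (t_inh) fitted linearly against concentration.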

[2] = Antioxidant activity assessed as ABTS radical scavenging activity at 40 uM
Method in brief: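 ABTS (4.0 mM) oxidized with 1.41 mM K₂S₂O₈ for 16 h to form the radical cation, then diluted with ethanol to absorbance about 0.70. Compound added at 0.04 mM, and absorbance decay at 734 nm followed over time. Number of radicals trapped (n) is the depleted ABTS radical concentration divided by antioxidant concentration.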

[3] = test system: Radical scavenging activity; assay: Antioxidant activity assessed as DPPH radical scavenging activity at 40 uM
Method in brief: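 DPPH dissolved in ethanol to absorbance about 1.00 at 517 nm (ε […] M⁻¹ cm⁻¹). Compound added as an ethanol solution at a single final concentration, and the decay of DPPH absorbance recorded.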

Measured: Activity

Cc1cc(=O)oc2c(C3=NNC(c4cccc([N+](=O)[O-])c4)C3)c(O)ccc12 (centres undefined)
active: all assays above

CC(=O)N1N=C(c2c(O)ccc3c(C)cc(=O)oc23)CC1c1cccc([N+](=O)[O-])c1 (centres undefined)
active: all assays above

CC(=O)N1N=C(c2c(O)ccc3c(C)cc(=O)oc23)CC1c1ccc(O)c(O)c1 (centres undefined)
active: all assays above

COc1cc(C2CC(c3c(O)ccc4c(C)cc(=O)oc34)=NN2C(C)=O)ccc1O (centres undefined)
active: all assays above

COc1cc(C2CC(c3c(O)ccc4c(C)cc(=O)oc34)=NN2)ccc1O (centres undefined)
active: all assays above

O=c1ccc2cc3ccoc3c(O)c2o1
active: all assays above

CC(=O)N1N=C(c2c(O)ccc3c(C)cc(=O)oc23)CC1c1ccccc1O (centres undefined)
active: all assays above

CC(=O)N1N=C(c2c(O)ccc3c(C)cc(=O)oc23)CC1c1ccc(O)cc1O (centres undefined)
active: all assays above
